Screening data: PubChem, Johns Hopkins Ion Channel Center
Hits are enriched below; roughly 3.7% of the tested compounds scored in any of these assays.
KCNQ1 inh – inhibitors of human KCNQ1 channel, primary screen, cell-based, thallium flux, high-throughput. Potassium voltage-gated channel subfamily KQT member 1 (Homo sapiens), P51787. CHO-K1 KCNQ1, FluxOR thallium flux fluorescence; hits give high values. B-score at 10 µM. hit rate 1.3% among 310,000. AID 2642, 2010;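 active = compounds whose thallium flux B-score, printed positive for inhibition, exceeds three library SD while starting fluorescence stays within three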;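 note: channel opened by potassium depolarization with thallium stimulus after 20 min compound exposure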
Target sequence (P51787 whole entry, looked up): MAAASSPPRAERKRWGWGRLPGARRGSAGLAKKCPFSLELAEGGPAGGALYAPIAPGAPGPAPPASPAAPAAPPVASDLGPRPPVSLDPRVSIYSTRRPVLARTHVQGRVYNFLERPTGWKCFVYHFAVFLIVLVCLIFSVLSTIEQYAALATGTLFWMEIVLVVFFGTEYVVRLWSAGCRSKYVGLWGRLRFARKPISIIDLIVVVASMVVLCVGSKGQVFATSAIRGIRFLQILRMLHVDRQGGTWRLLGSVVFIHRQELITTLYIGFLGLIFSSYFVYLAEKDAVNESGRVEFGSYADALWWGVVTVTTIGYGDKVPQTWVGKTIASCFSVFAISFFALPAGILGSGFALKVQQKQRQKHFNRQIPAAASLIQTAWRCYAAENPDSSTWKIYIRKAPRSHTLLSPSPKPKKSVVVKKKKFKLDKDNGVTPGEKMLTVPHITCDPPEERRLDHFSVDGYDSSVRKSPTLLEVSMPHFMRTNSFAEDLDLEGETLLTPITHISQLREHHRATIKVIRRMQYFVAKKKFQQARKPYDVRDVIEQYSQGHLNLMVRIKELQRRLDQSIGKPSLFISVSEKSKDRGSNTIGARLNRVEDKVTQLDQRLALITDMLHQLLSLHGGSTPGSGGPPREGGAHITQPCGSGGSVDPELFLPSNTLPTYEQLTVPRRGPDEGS
Kir21 inh – inhibitors of mouse Kir2.1 inward-rectifier potassium channel; HEK293-Kir2.1, FluxOR thallium flux fluorescence; hits give low values; Inward rectifier potassium channel 2 (Mus musculus), P35561; B-score at 10 µM; hit rate 0.85% among 310,000;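 active = fluorescence ratio B-score at or below minus 3 SD of library scores, with starting-brightness B-score within 2 SD, cut at about -4.2 in these data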;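 note: channel flux triggered by added potassium and thallium sulfate stimulus; B-score of peak minus minimum fluorescence over baseline after thallium stimulus; more negative B-score means stronger Kir2.1 block with less thallium influx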
KCNQ1 act – potentiators or activators of KCNQ1 channel, primary screen, cell-based, thallium flux, high-throughput; Potassium voltage-gated channel subfamily KQT member 1 (Homo sapiens), P51787; CHO-K1 KCNQ1, thallium flux FluxOR fluorescence; hits give high values; hit rate 0.35% among 310,000; B-score at 10 µM;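 active = fluorescence ratio B-score, a plate-corrected score, at least three library SD, with initial intensity B-score within 5 SD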
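assay system = CHO-K1 cells stably expressing KCNQ1 | medium = assay buffer, equal DMSO in all wells | timing = 37 °C overnight plating, 90-min dark dye load, 20-min compound pretreatment | measured by = kinetic FluxOR thallium fluorescence, 10-s 1-Hz baseline, 110-s post-stimulus read | measure = fluorescence change relative to baseline, converted to B score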
KCNK3 block – human KCNK3 channel inhibitors, primary screen, CHO cells, FluxOR thallium flux, B-score. Potassium channel subfamily K member 3 (Homo sapiens), O14649. FluxOR fluorescence; hits give low values. B-score at 10 µM. hit rate 0.84% among 340,000. AID 602410, 2012;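 active = B-score under library mean minus 4 SD, starting fluorescence ratio at most library mean plus 5 SD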;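 note: more negative B-score means stronger inhibition of thallium flux through KCNK3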
hERG rescue – hERG rescue from dofetilide block, primary screen, cell-based, CHO-hERG, FluxOR thallium flux, dofetilide IC70; activation (rescue from dofetilide block), less the hit threshold, % at 10 µM; Voltage-gated inwardly rectifying potassium channel KCNH2 (Homo sapiens), Q12809; hit rate 0.51% among 310,000; dofetilide IC70 present;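 active = activation above the mean of controls blocked by dofetilide plus 5 SD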;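 note: thallium influx through hERG after potassium depolarization seen as dye fluorescence rise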
KCNK9 block – KCNK9 potassium channel inhibitors, primary screen, HEK293 cells, thallium flux. B-score at 10 µM. FluxOR thallium flux fluorescence; hits give low values. Potassium channel subfamily K member 9 (Homo sapiens), Q9NPC2. hit rate 1.2% among 310,000;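 active = ratio B-score over 3 SD below the library mean, with starting fluorescence within 5 SD of its mean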;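 note: negative B-score means less thallium flux so channel inhibition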
* = called active by the depositor; i = inactive; / = not tested or not shown.

SMILES	KCNQ1 inh	Kir21 inh	KCNQ1 act	KCNK3 block	hERG rescue	KCNK9 block
CCc1noc(C)c1C(=O)N(CC)CC(=O)NCc1ccc(Cl)cc1	/	/	/	i	/	/
Cn1nnnc1SCC(=O)N1c2ccccc2Sc2ccccc21	i	-1.34	i	i	-3.3	i
Cc1ncc(CO)c(/C=N/NC(=S)Nc2cccc(Cl)c2)c1O	6*	-0.43	i	i	-30.9	i
O=C(Nc1ccc(F)cc1)c1ccc2snnc2c1	i	1.28	i	i	-2.4	i
Cc1cc(N2CCCCC2)nc(NCc2ccccc2)n1	i	-6.7*	i	i	-7.8	i
O=C(Nc1cccnc1)c1cc(-c2ccc(Cl)cc2Cl)on1	i	-1.04	i	i	-4.4	i
O=C(NNc1ccccc1Br)C(O)(c1cccc(C(F)(F)F)c1)c1cccc(C(F)(F)F)c1	i	0.32	i	i	-5.5	-8.26*
COc1cccc(CNS(=O)(=O)c2c(C(=O)N3CCCCCC3)c(C)n(C)c2C)c1	i	0.72	i	i	-4.4	i
COc1ccc(S(=O)(=O)CCC(=O)N2c3ccccc3CC2C)cc1 (stereo unspecified)	i	-4.56*	i	i	-7.8	i
COc1cccc(C(=O)Nc2ccc(-n3nncc3C(C)(C)C)cc2)c1	i	-0.02	i	i	-8.6	i
Cc1ccc(NS(=O)(=O)c2cc([N+](=O)[O-])ccc2NNC(=S)Nc2cccc(Cl)c2)c(C)c1	6*	-2.49	i	i	-16.6	i
CCc1ccccc1Nc1nc(N)nc(COC(=O)CCNS(=O)(=O)c2ccccc2)n1	i	-0.03	i	i	-16.9	-8.06*
CC(=O)Oc1cc2c3c(c1)/C(=C1/SC(=S)NC1=O)C(=O)N3C(C)(C)C=C2C	i	3.37	i	i	-8.4	i
CC(CC(=O)Nc1ncc([N+](=O)[O-])s1)c1ccccc1 (stereo unspecified)	11*	-0.02	i	i	-6.5	i
Oc1ccc(Cl)cc1CNCc1ccc(Cl)nc1	/	/	/	i	/	/
O=C(NCC(c1cccs1)N1CCOCC1)c1ccccc1NS(=O)(=O)c1ccc(Cl)c([N+](=O)[O-])c1 (stereo unspecified)	13*	0.5	i	i	-12.7	i
Nc1nc2ccccc2n1CCOc1ccc(Br)cc1	i	-10.9*	i	i	-18.0	i
S=C(Nc1ccccc1)Nc1ccc(Br)cc1	6*	-0.38	i	i	-11.2	i
CCSC1=N/C(=C\c2ccc(C)s2)C(=O)S1	i	-1.85	i	i	-6.6	i
Nn1cnc2c(c1=O)C1(CCCCC1)Cc1ccccc1-2	i	-0.06	i	i	-8.3	i
CC1CCCN(c2ccc([N+](=O)[O-])cc2C(=O)c2ccccc2)C1 (stereo unspecified)	6*	-2.58	i	i	-15.3	i
O=c1c(-c2ccc(Cl)cc2)[n+]([O-])c2ccccc2n1O	i	-0.1	32*	i	40.2*	i
O=C(NNc1ccccc1)NC(Cc1ccccc1)C(=O)O (stereo unspecified)	/	/	/	i	/	/
O=S(=O)(Nc1ccc(-n2cnnn2)cc1)c1ccc(Cl)s1	/	/	/	i	/	/
COc1ccc(-n2ccnc(SCC(=O)NCc3ccc(C)cc3)c2=O)cc1Cl	i	-0.85	i	i	-5.8	i
CC(=O)N(C)c1ccc(NC(=O)C(Sc2ccccc2)c2ccccc2)cc1 (stereo unspecified)	i	-1.21	i	i	-9.8	i
COc1cccc(OCc2nnc(SCC(=O)OC3CCCCC3)n2C)c1	i	-4.83*	i	i	-12.6	i
